Measured values from article PMC9715912 (Cell Reports, 2022).

Columns and labels:
Assay type in all cases: in vivo, Mus musculus
[1] = system: arcuate nucleus of control and Tanycyte^ΔVegfa mice; details: 2-DG 250 mg/kg with Ex-4_Cy3 120 nmol/kg; data not shown
[2] = system: hypothalamus and hindbrain; details: 2-DG 250 mg/kg i.p. after 5 h food deprivation; Fig 3B
Summary of the method: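 Mice food-deprived 5 h, then given 2-DG (250 mg/kg i.p.). […] Brains were dissected, dehydrated through a tetrahydrofuran series, cleared in dibenzylether and imaged by whole-brain light-sheet microscopy. Signal was autofluorescence-unmixed, and the volume of signal dispersion was quantified. Blood glucose was tracked; mean ± SEM.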

[3] = system: hypothalamus (ME/ARC) and other CVOs; details: 120 nmol/kg i.p., 15 min before sacrifice; 2D planes from LSFM; Fig 2A
[4] = system: control and Tanycyte^ΔVegfa mice; assay: Metabolic efficiency; details: chow, daily i.p. insulin 20 nmol/kg, Fig 5F,G
Glycemic change = details: single i.p. insulin injection, mean ± SEM

## Ex-4_Cy3: fluorescent Exendin-4 labeled with Cy3, Novo Nordisk
[1]
  total fluorescence intensity, control vs Tanycyte ΔVegfa: comparable between groups

## O=CC[C@@H](O)[C@H](O)[C@H](O)CO [2-DG, 2-deoxyglucose]
[2]
  blood glucose (counter-regulatory response): increased

## Ex-4_VT^750: fluorescent labeled Exendin4 (VT750), Novo Nordisk
[3]
  brain regions with Ex-4_VT750 signal after systemic administration: detected in the ME/ARC, OLVT, AP, SFO, and choroid plexus

## insulin: Insulin (Novorupid, Flex pen, 8-9670-79-202-2), Novo Nordisk
[4]
  change in fat oxidation in response to insulin, Tanycyte ΔVegfa mice: comparable with vehicle
Glycemic change; Tanycyte^ΔVegfa mice
  glycemic change (vehicle/insulin), Tanycyte ΔVegfa: 52% ± 2.08%
Glycemic change; control mice
  glycemic change (vehicle/insulin), controls: 62% ± 5.7%
